Rows were chosen to be rich in hits. Some 2.1% of all compounds tested hit in one or more screens of this group.
TDP2 inh = human TDP2 enzyme inhibitors, primary screen, biochemical, epi absorbance, recombinant enzyme; hit rate 0.34% among 370,000; AID 720702, 2013; T5PNP hydrolysis, p-nitrophenol absorbance 415 nm; inhibition, % at 12.8 µM;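 active means inhibition above the mean of all tested compounds plus 3 SD, set per campaign, cut at about 25% in these data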
Target sequence (O95551 whole entry, looked up): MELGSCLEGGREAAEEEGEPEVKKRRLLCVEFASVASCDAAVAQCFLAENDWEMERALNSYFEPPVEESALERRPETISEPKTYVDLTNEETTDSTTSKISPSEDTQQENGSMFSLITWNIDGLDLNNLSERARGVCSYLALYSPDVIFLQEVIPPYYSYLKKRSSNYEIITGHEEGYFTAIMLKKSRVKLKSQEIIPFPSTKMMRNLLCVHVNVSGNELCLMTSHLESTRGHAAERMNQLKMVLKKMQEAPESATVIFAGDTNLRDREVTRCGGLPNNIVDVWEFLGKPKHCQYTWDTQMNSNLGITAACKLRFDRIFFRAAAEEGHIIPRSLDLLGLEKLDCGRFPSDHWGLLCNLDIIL
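Assay system: recombinant human TDP2 / Reagent: T5PNP substrate at 5 mM, a TopII-DNA adduct mimic / Measured by: epi absorbance from released p-nitrophenol / Evaluation: % inhibition relative to enzyme-containing and enzyme-free wells / Control set: enzyme-free and DMSO wells / Replicates: each compound tested once, singlicate / Schedule: enzyme reaction with compound for 2 h at 37 °C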
GSTO1 counter = inhibitors of recombinant GSTO1, primary screen, counter-screen for RBBP9 inhibitor project, biochemical, fluorescence polarization | activity-based probe fluorescence polarization | inhibition, % at 5.96 µM | hit rate 1.1% among 300,000;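 active means inhibition above the campaign mean inhibition plus 3 SD, cut at about 35% in these data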
Target sequence (P78417 whole entry, looked up): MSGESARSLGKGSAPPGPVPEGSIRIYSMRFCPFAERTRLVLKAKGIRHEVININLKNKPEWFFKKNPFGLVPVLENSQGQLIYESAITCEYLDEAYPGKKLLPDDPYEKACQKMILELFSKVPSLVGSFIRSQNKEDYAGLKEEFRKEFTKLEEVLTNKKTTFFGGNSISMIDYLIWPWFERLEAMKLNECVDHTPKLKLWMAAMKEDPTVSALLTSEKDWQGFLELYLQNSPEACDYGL
PP1 counter = PP1-alpha phosphatase inhibitors, primary screen, counter-screen for PP5 inhibitor project, biochemical, fluorescence, OMFP substrate, single point; purified PP1alpha; inhibition, % at 6.7 µM; hit rate 0.9% among 320,000; AID 2235, 2010;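 active means inhibition above the mean inhibition of all tested compounds plus 3 SD, computed separately for each screening campaign, cut at about 15% in these data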
Apaf-1 inh = inhibitors of human Apaf-1 apoptosome, primary screen, biochemical, DEVD-Rh110 fluorescence, uHTS | reconstituted apoptosome caspase-3 activity | Apoptotic protease-activating factor 1 (Homo sapiens), O14727 | inhibition, % at 20 µM | AID 489030, 2010 | hit rate 0.71% among 330,000; active means inhibition of at least 40% at 20 µM
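System: reconstituted apoptosome with Apaf-1, cytochrome c, caspase-9, procaspase-3, dATP; Signal: Rh110 fluorescence intensity; Schedule: 30 min compound preincubation, 50 min activation, room temperature; Reagent: cytochrome c trigger plus (Z-DEVD)2-Rh110 caspase-3 substrate.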
PP5 inh = PP5 phosphatase inhibitors, primary screen, biochemical, fluorescence | Serine/threonine-protein phosphatase 5 (Homo sapiens), P53041 | inhibition, % at 6.7 µM | hit rate 0.18% among 320,000 | AID 1987, 2009 | purified PP5c, OMFP substrate fluorescence;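 active means inhibition above the campaign's mean inhibition across all tested compounds plus 3 SD, cut at about 9.5% in these data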
Hits are given with their value; – = inactive; · = no result given.

SMILES | TDP2 inh | GSTO1 counter | PP1 counter | Apaf-1 inh | PP5 inh
COC(=O)[C@]12C[C@H](CC(=O)N3CCN(C(=O)c4ccco4)CC3)C(=O)N(Cc3ccc(Cl)cc3Cl)C1=C[C@H](C(C)C)O[C@@H]2C1CC1 | – | · | · | · | ·
CCOc1cc(CNc2cccc3ccccc23)cc(Br)c1OCC(=O)NC(C)(C)C | · | – | – | – | –
O=C(COC(=O)CC1CCCC1)Nc1ccc(Br)cc1F | – | · | · | – | ·
Cn1c(-c2ccccc2)cc(=O)cc1-c1ccccc1 | – | · | · | · | ·
COc1ccccc1C(=O)Nc1ccc(-c2nnn(CC(=O)NCc3ccco3)n2)cc1 | – | – | 16 | – | –
CC1(C(=O)NS(=O)(=O)c2ccc(C#N)cc2)CCN1C(=O)C1(c2ccccc2)CC1 (centres undefined) | – | · | · | · | ·
C=CCn1c(SCC(C)=O)nc2scc(-c3ccco3)c2c1=O | – | – | 15 | – | –
CCc1ccc(S(=O)(=O)/N=C2\C=CC(=O)c3ccccc32)cc1 | · | 66.8 | – | 54.7 | –
C=CCOc1ccc(/C=C2\SC(=Nc3cccnc3)NC2=O)cc1 | – | – | 15.5 | – | –
COc1cc(/C=C2/C(=O)N(c3ccc(C(=O)O)cc3)N=C2C)cc(OC)c1O | – | · | · | 77.6 | ·
Oc1ccc(C2CNCCc3c2cc(O)c(O)c3Cl)cc1 (centres undefined) | – | – | – | – | –
COc1cc(C(=O)N2CCN(c3ccccc3O)CC2)ccc1OCC(=O)N1CCOCC1 | – | · | – | – | –
O=S(=O)(Nc1nccs1)c1ccc(Nc2nnc(-c3ccccc3)c3ccccc23)cc1 | – | – | 17 | – | –
O=C(CCl)NC1CCCc2ccccc21 (centres undefined) | – | 72 | – | – | –
O=C(O)c1cc(Nc2cc(Cl)c3nonc3c2[N+](=O)[O-])ccc1O | – | 35.9 | – | – | –
Oc1ccc(C=Nc2ccc3ncccc3c2)c(O)c1 | · | – | – | 95 | –
Cc1cccc(NC(=O)Nc2nc3ncccn3c2-c2ccccc2)c1 | – | · | · | · | ·
CC(c1ccco1)N(C(=O)c1ccccc1NS(=O)(=O)c1ccc(Cl)c([N+](=O)[O-])c1)c1ccccn1 (centres undefined) | – | 53.8 | – | – | –
O=C(CSc1ccc(Cl)cc1)c1ccco1 | · | 36.5 | – | – | –
CC(C)N1CCCCC(NC(=O)c2cccc(C(F)(F)F)c2)C1=O (centres undefined) | – | · | · | · | ·
CO[C@@H]1[C@H](O)CC[C@]2(O)CN(c3ccc(F)cc3)[C@](C)([C@H](O)CC=C(C)C)[C@@H]12 | – | · | · | · | ·
Oc1ccc2c(c1)C1CCCC1(N1CCOCC1)O2 (centres undefined) | – | 41.8 | – | – | –
CC(C)c1ccc(NC(=O)[C@H](Cc2c[nH]c3ccccc23)NC(=O)[C@@H]2Cc3ccccc3CN2)cc1 | – | – | 16.5 | – | –
CCCCNC(=O)C[C@H]1C[C@@]2(C(=O)OC)C(=C[C@H](C(C)C)O[C@@H]2C2CC2)N(Cc2ccc3c(c2)OCO3)C1=O | – | · | · | · | ·
COc1cc(N)c2ncccc2c1Cl | 47 | · | · | · | ·
SMILES | TDP2 inh | GSTO1 counter | PP1 counter | Apaf-1 inh | PP5 inh
O=[N+]([O-])c1ccc(O)c2cccnc12 | – | – | – | – | –
O=C1Cc2ccccc2C(=O)N1OCc1ccc(Cl)cc1Cl | – | – | – | 68 | –
CC(C)[C@H](NC(=O)c1ccccc1)C(=O)OCC(=O)c1ccc(S(=O)(=O)N2CCCCC2)cc1 | – | 37 | – | – | –
COc1cc(NC(=O)CN2C(=O)NC3(CCOc4ccccc43)C2=O)cc(OC)c1 (centres undefined) | – | · | – | 58.5 | –
COc1ccc(CCCC(=O)N/N=C/c2cccc(OC)c2O)cc1C | – | – | 16.8 | – | –
CCCCCN1CCCCC(NC(=O)c2c(F)cccc2F)C1=O (centres undefined) | – | · | · | · | ·
O=C(CCO)c1ccc(O)cc1 | – | 36.6 | – | – | –
CC(C)(C)C(=O)OC12CCCN(C1)/C(=C/c1cccnc1)C2 (centres undefined) | – | · | · | · | ·
C=CCOc1ccc(C2C(C(=O)c3ccc(C)o3)=C(O)C(=O)N2Cc2cccnc2)cc1 (centres undefined) | – | – | 23.4 | – | –
CN(C)CCCN(C(=O)c1ccc2ccccc2c1)c1nc2cc3c(cc2s1)OCO3 | – | – | – | – | –
C=CC(=O)Nc1ccc(Nc2nc(NC3CCC(N(C)C)CC3)nc3c2ncn3C(C)C)cc1 (centres undefined) | · | · | · | 45.9 | ·
CN(C)S(=O)(=O)c1cc(NC(=O)COC(=O)Cc2cccc3ccccc23)ccc1Cl | – | – | – | – | –
C=C(C)C(=O)Nc1cccc(C2=NOC3(C2)C[C@@H](C(N)=O)N(C(=O)c2cc([N+](=O)[O-])cc([N+](=O)[O-])c2)C3)c1 (some centres undefined) | – | – | – | – | –
COc1ccc(-c2nnc(SCC(=O)Nc3cccc4ccccc34)n2Cc2ccco2)cc1 | – | · | · | · | ·
C[C@H](O)[C@@H]1CN2CCc3c([nH]c4c(-c5ccccc5)cccc34)[C@@H]2C[C@@H]1N(C)C(=O)c1ccco1 | – | · | · | · | ·
O=C(O)c1ccccc1Sc1c([N+](=O)[O-])cc(C(F)(F)F)cc1[N+](=O)[O-] | – | 36.1 | – | – | –
Cn1c(=O)c(NC2CCCCC2)c2c3c(cccc31)C(=O)c1ccccc1-2 | – | · | · | – | ·
Cc1ccc(CSc2ccc3nnc(-c4ccccn4)n3n2)cc1 | – | – | 16.0 | – | –
COc1ccc(N2C(=O)c3n[nH]c(C(C)C)c3C2c2ccccc2)cc1 (centres undefined) | – | · | · | · | ·
COc1ccccc1NC(=O)COc1cccnc1[N+](=O)[O-] | – | · | · | – | ·
CCCCn1c(CNC(C)=O)nc2ccccc21 | – | – | – | – | –
CCN(CC)C(=O)C1CCCN(c2ccc([N+](=O)[O-])cc2/C=N/NC(=O)c2cccc(Br)c2)C1 (centres undefined) | – | – | 17.2 | – | –
COC1=C/C(=C/c2c(N)n3c(nc2=O)sc2cc(S(C)(=O)=O)ccc23)C=CC1=O | – | – | – | – | –
Cc1c(C)c2cccnc2c2ncccc12 | · | · | 16.4 | – | –
COC(=O)c1cc2c(c3c4cc(C)ccc4n(S(=O)(=O)c4ccc(OC)cc4)c13)C(=O)N(Cc1ccccc1)C2 | – | · | · | · | ·
Cn1c(-c2ccccc2)cc(=O)c2ccccc21 | – | – | – | – | –
